Assay results published in PubChem BioAssay.
Calls of active or inactive are those of the source.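 The calls were made as follows, unless noted: active = Her2 level under about 52% in both replicate screens, with viability over 70% of control (limit read from the data); inconclusive = Her2 under the limit in one screen only, or viability under 70%; inactive = Her2 level above the set limit.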

Columns and labels:
[1] = reducers of endogenous Her2 protein level, primary screen, SKBR3 breast tumor cells, AlphaScreen, ATP viability (AID 461); conditions: 18-24 h, measured here: SKBR3 viability, ATP luminescence, at 10 µM;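 as to Her2 level: lower value means less Her2 protein in the cells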;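 as to viability: percent of carrier control wells set as 100% viability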
[2] = target: Receptor tyrosine-protein kinase erbB-2 (Homo sapiens) (UniProt P04626); experiment: as above; conditions: 18-24 h, at 10 µM, stronger effect = lower value
[3] = SK-BR-3 cell growth inhibitors, pilot screen, 24 h, human (AID 572;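 active = viability at or below 10% of carrier control in both of two separate runs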;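 also: compound exposure lasted between 18 and 24 h rather than exactly 24 h; 100% = carrier-treated control wells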); conditions: SK-BR-3 viability, CellTiter-Glo luminescence, at 10 µM, stronger effect = lower value
[4] = HUVEC growth inhibition – cell-based, human, primary screen (AID 575;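 active = viability at or below 30% in both replicate assays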;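 also: 100% = median of untreated cell wells with 0.1% DMSO on each plate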); conditions: HUVEC proliferation, CellTiter-Glo luminescence, 72 h; at 10 µM; stronger effect = lower value
Procedure, shortened: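 System: primary human umbilical vein endothelial cells; Quantity: 1250 endothelial cells in each well; Buffer or medium: supplemented EBM, 2% fetal bovine serum; Doses: one dose, 10 µM final, 0.1% DMSO; Incubation: 72 h compound incubation; Technique: ATP-based CellTiter-Glo luminescent read; Evaluation: percent of median DMSO-control luminescence; Controls: vehicle and MePR control wells.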

[5] = growth inhibitors of H69AR lung tumor, primary screen, human, duplicate replicates (AID 580;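 active = viability at or under a set limit in both replicates, limit being median viability minus 3 SD, cut at about 48% in these data, passing the limit was not always enough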;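 also: 100% = mean luminescence of untreated wells and 0% = no signal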); conditions: H69AR lung tumor cells viability, ATP luminescence, 72 h; at 10 µM; stronger effect = lower value
[6] = reversal of MRP1-mediated doxorubicin resistance, pilot screen, H69AR cells, doxorubicin co-treatment (AID 601;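 active = viability loss from added drug above about 55%, and viability with drug at most 40%, in both replicates, limit read from the data, passing the limit was not always enough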); conditions: CellTiter-Glo, 72 h, at 10 µM; for differential viability (reversal): stronger effect = higher value
[7] = 384-well plate pilot, post-Golgi transport modulator project, inhibition of yeast transport mutant growth (AID 636; in the data active = inhibition above about 31%); conditions: absorbance 615 nm, about 18 h, stronger effect = higher value
[8] = growth suppression of yeast trafficking mutant, preliminary HTS, modulators of trafficking downstream of Golgi apparatus project, 1536-format plate, OD 615 nm (AID 637; in the data active = inhibition above about 30%); conditions: yeast transport mutant growth, absorbance 615 nm, 18 h; stronger effect = higher value
[9] = H69AR cells + 2 uM doxorubicin, measured here: viability with 2 uM doxorubicin, stronger effect = lower value
[10] = H69AR cells, compound alone cytotoxicity

Chain of Receptor tyrosine-protein kinase erbB-2 (Homo sapiens) (P04626 whole entry, looked up): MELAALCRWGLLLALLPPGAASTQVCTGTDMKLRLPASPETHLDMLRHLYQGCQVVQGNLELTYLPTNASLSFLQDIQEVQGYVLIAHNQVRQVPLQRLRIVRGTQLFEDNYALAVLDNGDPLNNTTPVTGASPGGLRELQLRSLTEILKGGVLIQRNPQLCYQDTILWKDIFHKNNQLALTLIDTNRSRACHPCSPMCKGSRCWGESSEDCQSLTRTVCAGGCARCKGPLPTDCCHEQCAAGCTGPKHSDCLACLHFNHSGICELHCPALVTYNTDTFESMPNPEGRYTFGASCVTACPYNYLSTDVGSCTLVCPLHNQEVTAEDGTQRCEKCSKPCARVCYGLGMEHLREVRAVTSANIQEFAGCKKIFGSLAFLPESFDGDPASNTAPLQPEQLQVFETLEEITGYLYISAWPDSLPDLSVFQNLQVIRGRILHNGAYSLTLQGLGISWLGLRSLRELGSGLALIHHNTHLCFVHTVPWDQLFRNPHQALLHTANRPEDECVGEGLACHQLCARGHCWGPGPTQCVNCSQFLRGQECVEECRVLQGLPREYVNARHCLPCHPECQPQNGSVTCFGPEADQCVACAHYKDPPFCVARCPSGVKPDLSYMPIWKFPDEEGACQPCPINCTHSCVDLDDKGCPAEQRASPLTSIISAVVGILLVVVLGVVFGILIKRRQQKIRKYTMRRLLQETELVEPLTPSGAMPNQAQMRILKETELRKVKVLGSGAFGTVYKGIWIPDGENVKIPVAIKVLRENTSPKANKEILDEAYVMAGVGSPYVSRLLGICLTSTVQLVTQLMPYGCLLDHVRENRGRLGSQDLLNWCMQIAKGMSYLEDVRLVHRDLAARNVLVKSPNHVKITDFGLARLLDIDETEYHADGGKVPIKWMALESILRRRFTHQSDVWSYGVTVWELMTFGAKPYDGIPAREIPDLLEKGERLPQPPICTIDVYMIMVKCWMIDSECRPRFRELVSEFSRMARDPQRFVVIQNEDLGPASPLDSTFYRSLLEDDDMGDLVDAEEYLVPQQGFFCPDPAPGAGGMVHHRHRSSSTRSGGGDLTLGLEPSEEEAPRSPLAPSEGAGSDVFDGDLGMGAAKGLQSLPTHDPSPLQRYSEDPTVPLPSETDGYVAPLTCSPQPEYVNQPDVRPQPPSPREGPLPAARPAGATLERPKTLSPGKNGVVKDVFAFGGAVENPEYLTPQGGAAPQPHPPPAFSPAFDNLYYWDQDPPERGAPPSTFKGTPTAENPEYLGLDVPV

Row | Structure (SMILES) | viability [1] | Her2 level [2] | viability [3] | viability [4] | viability [5] | differential viability (reversal) ([6]; H69AR cells + 2 uM doxorubicin) | viability [6, 9] | viability [6, 10] | inhibition [7] | inhibition [8]
1 | O=C(Nc1ccccc1)c1cccnc1N1CCOCC1 | 94% | 80% (inactive) | 94% (inactive) | 105% (inactive) | 102% (inactive) | 18.2% (inactive) | 84.1% | 102% | -0.92% (inactive) | -2.73% (inactive)
2 | CCN(Cc1nc2ccccc2c(=O)[nH]1)Cc1nc2cc(OC)c(OC)cc2c(=O)[nH]1 | 88.5% | 114% (inactive) | 88.5% (inactive) | 99.5% (inactive) | 89.8% (inactive) | -2.33% (inactive) | 92.1% | 89.8% | 0.54% (inactive) | 9.83% (inactive)
3 | CSC1=NCCN1C(=O)c1ccc(S(=O)(=O)N2CCCC2)cc1 | 111% | 107% (inactive) | 111% (inactive) | 91.2% (inactive) | 91.3% (inactive) | -1.11% (inactive) | 92.4% | 91.3% | 0.77% (inactive) | -3.17% (inactive)
4 | COc1ccc(OCC(O)Cn2c(Br)nc3c2c(=O)[nH]c(=O)n3C)cc1 (stereo not given) | 84% | 72% (inactive) | 84% (inactive) | 62.8% (inactive) | 28.5% (active) | -28.6% (inactive) | 57.1% | 28.5% | -4.4% (inactive) | 10.7% (inactive)
5 | CCOC(=O)c1cc2cc(F)ccc2nc1C | 103% | 112% (inactive) | 103% (inactive) | 120% (inactive) | 108% (inactive) | 20.9% (inactive) | 87.1% | 108% | -0.93% (inactive) | -5.9% (inactive)
6 | COc1ccc2nc(NC(=O)C(NS(=O)(=O)c3cccs3)C(C)C)sc2c1 (stereo not given) | 90.5% | 77% (inactive) | 90.5% (inactive) | 70.7% (inactive) | 92.7% (inactive) | 5.86% (inactive) | 86.9% | 92.7% | -2.5% (inactive) | -5.64% (inactive)
7 | COCCOC(=O)c1c(C)oc2ccc(NS(=O)(=O)c3ccc(F)cc3)cc12 | 85.5% | 90.5% (inactive) | 85.5% (inactive) | 93% (inactive) | 90.5% (inactive) | -4.71% (inactive) | 95.2% | 90.5% | -2.43% (inactive) | 2.7% (inactive)
8 | CC(=O)N1CCc2cc(Br)cc(S(=O)(=O)NCCCN3CCCC(C)C3)c21 (stereo not given) | 83% | 93% (inactive) | 83% (inactive) | 89.9% (inactive) | 91.8% (inactive) | 0.035% (inactive) | 91.7% | 91.8% | -2.57% (inactive) | -3.93% (inactive)
9 | O=C(C1CCCN(S(=O)(=O)c2cccs2)C1)N1CCc2ccccc2C1 (stereo not given) | 83% | 75.5% (inactive) | 83% (inactive) | 83.4% (inactive) | 85.3% (inactive) | -6.37% (inactive) | 91.7% | 85.3% | -4% (inactive) | 3.28% (inactive)
10 | COc1cccc(C(=O)Nc2ccc(C)cc2)c1 | 99% | 102% (inactive) | 99% (inactive) | 84.6% (inactive) | 92.3% (inactive) | 3.96% (inactive) | 88.3% | 92.3% | -3.47% (inactive) | -7.46% (inactive)
11 | Cc1ccc(-c2nnc3ccc(SCC(=O)NCc4ccco4)nn23)cc1 | 100% | 87.5% (inactive) | 100% (inactive) | 89% (inactive) | 93.2% (inactive) | 9.33% (inactive) | 83.9% | 93.2% | -5.41% (inactive) | -8.33% (inactive)
12 | COc1cccc(C(=O)N2CCCC(c3nc(-c4cccs4)no3)C2)c1 (stereo not given) | 98% | 81.5% (inactive) | 98% (inactive) | 93.4% (inactive) | 95.5% (inactive) | 2.9% (inactive) | 92.6% | 95.5% | -7.43% (inactive) | 4.26% (inactive)
13 | O=P(O)(O)c1ccccc1OCCOCCOc1ccccc1P(=O)(O)O | 101% | 89.5% (inactive) | 101% (inactive) | 111% (inactive) | 92% (inactive) | 5.91% (inactive) | 86.1% | 92% | -6.08% (inactive) | 0.5% (inactive)
14 | O=C(Cn1nnc(-c2ccc(CN3CCOCC3)cc2)n1)NC1CCCCC1 | 108% | 104% (inactive) | 108% (inactive) | 106% (inactive) | 101% (inactive) | 4.09% (inactive) | 97.1% | 101% | -5.73% (inactive) | 3.28% (inactive)
15 | Cn1c(CN2CCOCC2)nc2cc(NC(=O)c3ccccc3Cl)ccc21 | 102% | 103% (inactive) | 102% (inactive) | 92% (inactive) | 97.1% (inactive) | -2.36% (inactive) | 99.5% | 97.1% | -3.55% (inactive) | -2.42% (inactive)
16 | O=C(CSc1nc(-c2ccccc2)cs1)NC(=O)NCc1ccco1 | 86.5% | 77.5% (inactive) | 86.5% (inactive) | 58.4% (inactive) | 76.7% (inactive) | -0.93% (inactive) | 77.6% | 76.7% | -5.6% (inactive) | 2.06% (inactive)
